In the library only some 3.7% were active in any assay of this set; here they are far more common.
KCNQ1 block – human KCNQ1 channel inhibition; P51787; CHO-K1 KCNQ1, FluxOR thallium flux fluorescence; hits give high values; B-score at 10 µM; 310,000 compounds, 1.3% hits; AID 2642;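 active means compounds whose thallium flux B-score, printed positive for inhibition, exceeds three library SD while starting fluorescence stays within three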;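 further: channel opened by potassium depolarization with thallium stimulus after 20 min compound exposure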
Kir21 block – blocks the mouse Kir2.1 inward-rectifier potassium channel. HEK293-Kir2.1, FluxOR thallium flux fluorescence; hits give low values. 310,000 compounds, 0.85% hits. AID 1672. B-score at 10 µM. P35561;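 active means fluorescence ratio B-score at or below minus 3 SD of library scores, with starting-brightness B-score within 2 SD, cut at about -4.2 in these data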;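 further: channel flux triggered by added potassium and thallium sulfate stimulus; B-score of peak minus minimum fluorescence over baseline after thallium stimulus; more negative B-score means stronger Kir2.1 block with less thallium influx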
KCNK9 block – human KCNK9 channel inhibition; HEK293 KCNK9, FluxOR thallium flux fluorescence; hits give low values; B-score at 10 µM; 310,000 compounds, 1.2% hits; AID 488922; Q9NPC2;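 active means ratio B-score over 3 SD below the library mean, with starting fluorescence within 5 SD of its mean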;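 further: negative B-score means less thallium flux so channel inhibition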
hERG protect – shields human hERG channel from block by proarrhythmic agents; Q12809; CHO-hERG, FluxOR thallium flux, dofetilide IC70 present; activation (rescue from dofetilide block), less the hit threshold, % at 10 µM; 310,000 compounds, 0.51% hits; AID 1511;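 active means activation above the mean of controls blocked by dofetilide plus 5 SD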;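 further: thallium influx through hERG after potassium depolarization seen as dye fluorescence rise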
KCNQ1 pot – potentiates or activates the human KCNQ1 potassium channel. CHO-K1 KCNQ1, thallium flux FluxOR fluorescence; hits give high values. B-score at 10 µM. P51787. 310,000 compounds, 0.35% hits;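 active means fluorescence ratio B-score, a plate-corrected score, at least three library SD, with initial intensity B-score within 5 SD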
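Assay system: stable KCNQ1 CHO-K1 line; medium: assay buffer, equal DMSO in all wells; timing: 90 min dye loading and 20 min compound exposure, both at room temperature; technique: kinetic FluxOR thallium fluorescence, 10-s 1-Hz baseline, 110-s post-stimulus read; read-out basis: B score of baseline-normalized fluorescence ratio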
KCNK3 block – human KCNK3 channel inhibition, primary screen. CHO-KCNK3 thallium flux, FluxOR fluorescence; hits give low values. B-score at 10 µM. 340,000 compounds, 0.84% hits. O14649;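 active means B-score under library mean minus 4 SD, starting fluorescence ratio at most library mean plus 5 SD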;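 further: more negative B-score means stronger inhibition of thallium flux through KCNK3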
KCNK9 inh conf – human KCNK9 inhibitor confirmation | shares compounds with KCNK9 block | HEK293 KCNK9 cells, FluxOR thallium flux fluorescence | inhibition, % at 10 µM | 4,900 compounds, 43% hits | AID 492992;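 active means thallium signal inhibited by more than 5 SD of the compound-free buffer control wells, on both duplicate plates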
Kir21 sel – mouse Kir2.1 off-target activity of KCNK9 modulators. Kir2.1 cells, FluxOR thallium flux fluorescence. shares compounds with KCNK9 block. 4,900 compounds, 4% hits. inhibition, % at 10 µM;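 active means thallium signal drop more than 5 SD beyond the mean of the no-compound control wells, seen in both duplicate plates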;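 further: signal is fluorescence rise after thallium addition divided by baseline fluorescence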
HEK293 Tl ctr – second check of KCNK9 modulator effects in non-induced HEK293 cells. shares compounds with KCNK9 block. FluxOR thallium flux. inhibition, % at 10 µM. 4,900 compounds, 40% hits;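 active means thallium signal drop beyond 5 SD of the untreated control mean, on both duplicate plates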
Each line names hits and unclear results; the compound was inactive in the other large screens (follow-up assays come after a bar, where shown).

CC(C)(C)c1ccc(C(=O)CC(Sc2ccc(Cl)cc2)C(=O)O)cc1 (stereo not given)	none | KCNK9 inh conf inactive | Kir21 sel inactive | HEK293 Tl ctr inactive
CSc1cccc(Nc2ccc(S(=O)(=O)N3CCOCC3)cc2[N+](=O)[O-])c1	none (no result: KCNQ1 block, Kir21 block, KCNK9 block, hERG protect, KCNQ1 pot)
Cc1ccc(C(C(=O)NC2CCCC2)N(Cc2ccc3c(c2)OCO3)C(=O)c2snc(C(N)=O)c2N)cc1 (stereo not given)	none
COC(=O)c1ccc(OC)c(CN2CCCN(Cc3cc(C)ccc3C)S2(=O)=O)c1	KCNK9 block -17 | KCNK9 inh conf 62% | Kir21 sel inactive | HEK293 Tl ctr 28%
CC12CCC(=O)N1C(C(=O)N1CCN(S(=O)(=O)c3ccc(F)c(F)c3)CC1)CS2 (stereo not given)	none
O=c1oc2ccccc2cc1-c1csc(NN=C2CCCCC2)n1	none | KCNK9 inh conf inactive | Kir21 sel inactive | HEK293 Tl ctr inactive
O=C(NCCc1ccc(Cl)cc1)C1CCC(CNc2nc(=S)[nH]c3ccccc23)CC1 (stereo not given)	none
Cc1[nH]n(C2=NCCS2)c(=O)c1N=Nc1ccccc1	KCNK9 block -12 | KCNK9 inh conf inactive | Kir21 sel inactive | HEK293 Tl ctr 32%
O=C(Cc1ccc(Br)cc1)OCC(=O)N1CCc2ccccc2C1	none | KCNK9 inh conf inactive | Kir21 sel inactive | HEK293 Tl ctr inactive
CCOc1ccc(/C=C2\SC(=S)N(CCC(=O)Nc3ccc(C(=O)O)cc3)C2=O)cc1	none
Cc1ccc(C(c2nnnn2C2CCCC2)N2c3ccccc3CC2C)cc1 (stereo not given)	KCNQ1 block 7, KCNK9 block -10.8 | KCNK9 inh conf 70.5% | Kir21 sel inactive | HEK293 Tl ctr 49.5%
COc1ccc(C(C(=O)NCc2ccccc2)N(Cc2cccnc2)C(=O)c2snc(C(N)=O)c2N)cc1OC (stereo not given)	none
COc1ccc(OCC(=O)N(Cc2ccco2)C2CCS(=O)(=O)C2)cc1 (stereo not given)	none
CC1(c2nnc(-c3cccc(Cl)c3)o2)CC(c2c(Cl)cccc2Cl)=NO1 (stereo not given)	KCNK9 block -10 | KCNK9 inh conf 58% | Kir21 sel inactive | HEK293 Tl ctr 29%
Cc1cc(C(=O)Cn2nnc(-c3ccc(Cl)cc3)n2)c(C)n1-c1ccccc1	none | KCNK9 inh conf inactive | Kir21 sel inactive | HEK293 Tl ctr inactive
COc1cccc([C@@H]2Oc3ccc(OC)cc3C(=O)[C@H]2OC(=O)N[C@H](C)C2CCCCC2)c1	KCNK9 block -8.72 (no result: KCNK3 block) | KCNK9 inh conf 49.0% | Kir21 sel inactive | HEK293 Tl ctr 42.5%
Cc1c(C(=O)N2CCN(c3ccccc3)CC2)sc2ncnc(N3CCN(c4ccccn4)CC3)c12	none
CC(C)(C)OC(=O)NC1CCN(S(=O)(=O)c2ccc3c(c2)OCCO3)CC1	none
CCCOc1ccc(CNC(=O)c2ccc3c(c2)N(CC)CCS3)cc1	none | KCNK9 inh conf inactive | Kir21 sel inactive | HEK293 Tl ctr inactive
CC1CCCCN1CCNC(=O)CN1C(=O)CSc2ccc(S(=O)(=O)N3CCCCC3)cc21 (stereo not given)	none
N#C/C(=C\c1ccc(Sc2ccc(Cl)cc2)o1)c1nc2ccccc2[nH]1	none (no result: KCNQ1 block, Kir21 block, KCNK9 block, hERG protect, KCNQ1 pot)
COc1cccc(CN2CCN(C(=O)c3cc(-c4ccncc4)nc4ccc(C)cc34)CC2)c1	none
Cc1ccc(S(=O)(=O)NCCC(=O)NC2CC2)cc1	none
CCOC(=O)C1=C(CC)Nc2ccccc2N/C1=N\S(=O)(=O)c1ccc2ccccc2c1	none | KCNK9 inh conf inactive | Kir21 sel inactive | HEK293 Tl ctr inactive
COc1ccc(OCc2cc(C(=O)N3CCCCCCC3)no2)c(Cl)c1	none
CCCCCCCn1c2c(c(=N)c3c1CCC3)CCCC2	KCNQ1 block 6, Kir21 block -6.5, KCNK9 block -9.9 | KCNK9 inh conf 70% | Kir21 sel 78% | HEK293 Tl ctr 36%
O=C(Nc1cccc(-c2cn3ccccc3n2)c1)c1cccs1	KCNK9 block -8.5 | KCNK9 inh conf 52% | Kir21 sel inactive | HEK293 Tl ctr inactive

Screening data deposited in PubChem by Johns Hopkins Ion Channel Center.
